Assay results: ChEMBL document CHEMBL1157098, “AMP-activated protein kinase (AMPK) activation by benzofurans and coumestans isolated from Erythrina abyssinica” (J Nat Prod, 2010)
The source made the active and inactive calls. No cut-off for these calls is given here.

What was measured:
Assay type in all cases: cell-based
[1] = molecular target: 5'-AMP-activated protein kinase catalytic subunit alpha-1 (Mus musculus) (UniProt Q5EG47); assay: Activation of AMPKalpha in differentiated mouse C2C12 cells assessed as phosphorylated-AMPK level at 10 uM after 30 mins by Western blot analysis relative to control
Procedure, shortened: (§1)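 C2C12 myoblasts seeded at 10^5 cells/well and differentiated at confluence in DMEM with 5% horse serum, medium changed every 48 h until myotubes formed. Myotubes exposed to compounds for 30 min, lysed in EBC buffer (50 mM Tris-HCl pH 7.6, 120 mM NaCl, 1 mM EDTA, 0.5% NP-40, 50 mM NaF). About 30 µg protein immunoblotted for phospho-AMPKα Thr172, phospho-ACC Ser79, total AMPK, β-actin.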

[2] = molecular target: 5'-AMP-activated protein kinase catalytic subunit alpha-1 (Mus musculus) (UniProt Q5EG47); assay: Activation of AMPKalpha in differentiated mouse C2C12 cells assessed as phosphorylated-ACC level at 10 uM after 30 mins by Western blot analysis relative to control; procedure, shortened: as §1
[3] = molecular target: 5'-AMP-activated protein kinase catalytic subunit alpha-1 (Mus musculus) (UniProt Q5EG47); assay: Activation of AMPKalpha in differentiated mouse C2C12 cells assessed as change in AMPK level at 10 uM after 30 mins by Western blot analysis relative to control; procedure, shortened: as §1

Sequence of 5'-AMP-activated protein kinase catalytic subunit alpha-1 (Mus musculus) (Q5EG47 whole entry): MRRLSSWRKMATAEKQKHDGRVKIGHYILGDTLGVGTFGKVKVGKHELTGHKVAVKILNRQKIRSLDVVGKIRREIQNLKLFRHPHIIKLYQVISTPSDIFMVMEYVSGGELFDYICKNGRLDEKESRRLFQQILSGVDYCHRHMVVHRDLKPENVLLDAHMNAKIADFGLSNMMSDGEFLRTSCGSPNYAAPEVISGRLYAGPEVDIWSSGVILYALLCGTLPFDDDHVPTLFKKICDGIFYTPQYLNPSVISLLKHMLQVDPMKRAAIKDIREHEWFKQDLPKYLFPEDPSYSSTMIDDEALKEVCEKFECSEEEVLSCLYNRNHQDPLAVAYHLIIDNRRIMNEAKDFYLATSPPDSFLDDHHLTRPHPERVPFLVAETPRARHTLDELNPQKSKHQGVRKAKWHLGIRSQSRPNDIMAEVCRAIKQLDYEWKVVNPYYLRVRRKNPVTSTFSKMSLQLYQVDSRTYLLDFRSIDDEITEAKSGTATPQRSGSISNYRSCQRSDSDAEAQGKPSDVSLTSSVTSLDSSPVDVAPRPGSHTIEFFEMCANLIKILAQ

SMILES | Activity [1] | Activity [2] | Activity [3]
COc1ccc2c(C=O)c(-c3ccc(O)cc3O)oc2c1CC=C(C)C | Active | Active | inactive
COc1ccc2c(oc3c4ccc(O)cc4oc(=O)c23)c1CC=C(C)C | Active | Active | inactive
CC(C)=CCc1cc(-c2oc3c(CC=C(C)C)c(O)ccc3c2C(=O)O)c(O)cc1O |  | Active | inactive
COc1cc(C2(C=O)COc3cc(O)ccc32)c(OC)cc1O (stereo not drawn) | inactive | inactive | inactive
CC(C)=CCc1cc(-c2oc3c(CC=C(C)C)c(O)ccc3c2C=O)c(O)cc1O | inactive | inactive | inactive
CC(C)=CCc1c(O)ccc2c1oc1c3ccc(O)cc3oc(=O)c21 | Active | Active | inactive
CC(C)=CCc1cc2c(cc1O)oc(=O)c1c3ccc(O)c(CC=C(C)C)c3oc21 | Active | Active | inactive
COc1cc([C@@H]2COc3cc(O)ccc32)c(OC)cc1O | inactive | inactive | inactive
